From ChEMBL document CHEMBL1138302, “Diaryl dihydropyrazole-3-carboxamides with significant in vivo antiobesity activity related to CB1 receptor antagonism: synthesis, biological evaluation, and molecular modeling in the homology model” (J Med Chem, 2007)
Active and inactive are the calls of the source.

Key:
Rattus norvegicus [1] = assay: Inhibition of sucrose intake in Zucker fa/fa rat at 10 mg/kg, po after 4 hrs; format: functional; conditions: for inhibition in vivo at 10 mg/kg: Rattus norvegicus, Zucker, po, 4 h
In short: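 Female Zucker fa/fa rats (10-12 weeks, 300-350 g) trained six consecutive days on 5% sucrose with food and water withdrawn; day 7 randomized (n=6), dosed orally 10 mg/kg in 0.5% carboxymethylcellulose (2 mL/kg), exposed to sucrose 1 h later for 4 h. Consumption measured; % inhibition vs vehicle control; one-way ANOVA with Dunnett's test.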

Cannabinoid receptor 2 = Cannabinoid receptor 2 (Homo sapiens, UniProt P34972); assay: Displacement of [3H]WIN-552122 from human recombinant CB2 receptor expressed in CHOK1 cells; format: cell-based, CHO-K1
Cannabinoid receptor 1 = Cannabinoid receptor 1 (Homo sapiens, UniProt P21554); assay: biochemical; format: cell-based, HEK293
Rattus norvegicus [2] = assay: Inhibition of body weight gain in Zucker fa/fa rat at 10 mg/kg, po; format: functional, organism-based; parameters: dose 10 mg/kg
In short: (§1)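 Individually housed female obese Zucker fa/fa rats, groups of six, dosed orally daily 1 h before dark phase for 60 days; body weight recorded daily. Day 61 morning retro-orbital blood drawn and serum triglyceride measured by colorimetric kit. One-way ANOVA with Dunnett's test versus control.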

Rattus norvegicus [3] = assay: Reduction in serum triglyceride level in Zucker fa/fa rat at 10 mg/kg, po after 60 days; format: functional, organism-based; parameters: dose 10 mg/kg; in short: as §1
Mus musculus [4] = assay: Effect on locomotor activity in Swiss albino mouse tetrad model assessed as number of squares crossed in 5 mins at 1 mg/kg po after 35 mins in presence of 1 mg/kg cannabinoid agonist WIN-55212-2 relative to control; format: functional
In short: (§2)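 Female Swiss albino mice (10-12 weeks, 25-30 g), n=6, dosed orally in 0.5% carboxymethylcellulose (10 mL/kg); 1 h later WIN-55212-2 1 mg/kg iv in 0.01% Tween 80/5% DMSO saline. From 30 min on: rectal temperature before and after treatment; hot plate 55 °C, %MPE, 30 s cutoff; ring-test immobility over 5 min; open-field squares crossed in 5 min at 35 min. Compared with WIN-treated controls.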

Mus musculus [5] = assay: Effect on change in body temperature in Swiss albino mouse tetrad model at 3 mg/kg po in presence of 1 mg/kg cannabinoid agonist WIN-55212-2 relative to control; format: functional; in short: as §2
Mus musculus [6] = assay: Effect on catalepsy in Swiss albino mouse tetrad model assessed as immobility for 5 mins at 3 mg/kg po after 30 mins by ring test in presence of 1 mg/kg cannabinoid agonist WIN-55212-2 relative to control; format: functional; in short: as §2
[7] = Drug concentration in fasted Zucker fa/fa rat plasma at 30 mg/kg, po after 3 hrs; format: ADME, organism-based; parameters: dose 30 mg/kg, route oral
In short: (§3)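 Female obese Zucker fa/fa rats (n=6), fasted, single oral 30 mg/kg in 0.5% carboxymethylcellulose; blood, brain and white adipose tissue taken at 3 h. Tissues saline-washed and homogenized in Tris buffer pH 7.4; plasma and homogenates liquid-liquid extracted and assayed by LC-MS (cyano column, ammonium acetate/TFA–acetonitrile 30:70). Values mean ± SEM.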

Mus musculus [8] = assay: Analgesic activity in Swiss albino mouse tetrad model at 3 mg/kg po by hot plate test in presence of 1 mg/kg cannabinoid agonist WIN-55212-2 relative to control; format: functional; in short: as §2
Mus musculus [9] = assay: Effect on catalepsy in Swiss albino mouse tetrad model assessed as immobility for 5 mins at 10 mg/kg po after 30 mins by ring test in presence of 1 mg/kg cannabinoid agonist WIN-55212-2 relative to control; format: functional; in short: as §2
[10] = Drug concentration in fasted Zucker fa/fa rat brain at 30 mg/kg, po after 3 hrs; format: ADME, organism-based; parameters: dose 30 mg/kg, route oral; conditions: read-out: Drug uptake; in short: as §3
Mus musculus [11] = assay: Effect on change in body temperature in Swiss albino mouse tetrad model at 10 mg/kg po in presence of 1 mg/kg cannabinoid agonist WIN-55212-2 relative to control; format: functional; in short: as §2
Mus musculus [12] = assay: Analgesic activity in Swiss albino mouse tetrad model at 1 mg/kg po by hot plate test in presence of 1 mg/kg cannabinoid agonist WIN-55212-2 relative to control; format: functional; in short: as §2
Mus musculus [13] = assay: Effect on catalepsy in Swiss albino mouse tetrad model assessed as immobility for 5 mins at 1 mg/kg po after 30 mins by ring test in presence of 1 mg/kg cannabinoid agonist WIN-55212-2 relative to control; format: functional; in short: as §2
[14] = Drug concentration in fasted Zucker fa/fa rat white adipose tissue at 30 mg/kg, po after 3 hrs; format: ADME, organism-based; parameters: dose 30 mg/kg, route oral; conditions: read-out: Drug uptake; in short: as §3
Mus musculus [15] = assay: Effect on catalepsy in Swiss albino mouse tetrad model assessed as immobility for 5 mins at 30 mg/kg po after 30 mins by ring test in presence of 1 mg/kg cannabinoid agonist WIN-55212-2 relative to control; format: functional; in short: as §2
[16] = Half life in fasted Zucker fa/fa rat at 30 mg/kg, po; format: ADME, organism-based; parameters: dose 30 mg/kg, route oral; conditions: in vivo
In short: (§4)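 Overnight-fasted female obese Zucker fa/fa rats (n=6), single 30 mg/kg oral dose as suspension in 0.5% carboxymethylcellulose sodium in water. Retro-orbital serial bleeds at 10, 20, 40 min and 1, 2, 4, 6, 8, 24, 48 h; plasma extracted liquid-liquid and quantified by LC-MS against spiked-matrix calibration with internal standard. Noncompartmental parameters computed.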

[17] = Cmax in fasted Zucker fa/fa rat at 30 mg/kg, po; format: ADME, organism-based; parameters: dose 30 mg/kg, route oral; conditions: in vivo; in short: as §4
Mus musculus [18] = assay: Effect on locomotor activity in Swiss albino mouse tetrad model assessed as number of squares crossed in 5 mins at 10 mg/kg po after 35 mins in presence of 1 mg/kg cannabinoid agonist WIN-55212-2 relative to control; format: functional; in short: as §2
[19] = AUC (0 to infinity) in fasted Zucker fa/fa rat at 30 mg/kg, po; format: ADME, organism-based; parameters: time infinity, dose 30 mg/kg, route oral; conditions: plasma; in short: as §4
Mus musculus [20] = assay: Effect on locomotor activity in Swiss albino mouse tetrad model assessed as number of squares crossed in 5 mins at 30 mg/kg po after 35 mins in presence of 1 mg/kg cannabinoid agonist WIN-55212-2 relative to control; format: functional; in short: as §2
Mus musculus [21] = assay: Effect on change in body temperature in Swiss albino mouse tetrad model at 1 mg/kg po in presence of 1 mg/kg cannabinoid agonist WIN-55212-2 relative to control; format: functional; in short: as §2
Mus musculus [22] = assay: Analgesic activity in Swiss albino mouse tetrad model at 10 mg/kg po by hot plate test in presence of 1 mg/kg cannabinoid agonist WIN-55212-2 relative to control; format: functional; in short: as §2
Mus musculus [23] = assay: Analgesic activity in Swiss albino mouse tetrad model at 30 mg/kg po by hot plate test in presence of 1 mg/kg cannabinoid agonist WIN-55212-2 relative to control; format: functional; in short: as §2
[24] = Tmax in fasted Zucker fa/fa rat at 30 mg/kg, po; format: ADME, organism-based; parameters: dose 30 mg/kg, route oral; conditions: in vivo; in short: as §4
Mus musculus [25] = assay: Effect on locomotor activity in Swiss albino mouse tetrad model assessed as number of squares crossed in 5 mins at 3 mg/kg po after 35 mins in presence of 1 mg/kg cannabinoid agonist WIN-55212-2 relative to control; format: functional; in short: as §2
Mus musculus [26] = assay: Effect on change in body temperature in Swiss albino mouse tetrad model at 30 mg/kg po in presence of 1 mg/kg cannabinoid agonist WIN-55212-2 relative to control; format: functional; in short: as §2

Cannabinoid receptor 1, sequence (P21554 whole entry): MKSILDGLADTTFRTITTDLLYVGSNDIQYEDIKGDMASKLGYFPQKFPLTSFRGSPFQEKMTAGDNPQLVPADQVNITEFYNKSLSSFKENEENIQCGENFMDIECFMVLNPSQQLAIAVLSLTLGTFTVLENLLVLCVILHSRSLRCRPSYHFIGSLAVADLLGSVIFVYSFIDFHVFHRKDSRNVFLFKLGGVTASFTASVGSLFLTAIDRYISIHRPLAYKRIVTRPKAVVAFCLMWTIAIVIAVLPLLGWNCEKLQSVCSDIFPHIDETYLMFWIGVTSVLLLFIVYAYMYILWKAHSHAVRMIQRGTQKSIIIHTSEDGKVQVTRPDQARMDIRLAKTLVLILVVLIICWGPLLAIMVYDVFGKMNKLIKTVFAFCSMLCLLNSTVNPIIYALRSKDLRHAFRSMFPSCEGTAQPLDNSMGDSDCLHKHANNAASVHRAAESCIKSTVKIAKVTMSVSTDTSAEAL
Cannabinoid receptor 2, sequence (P34972 whole entry): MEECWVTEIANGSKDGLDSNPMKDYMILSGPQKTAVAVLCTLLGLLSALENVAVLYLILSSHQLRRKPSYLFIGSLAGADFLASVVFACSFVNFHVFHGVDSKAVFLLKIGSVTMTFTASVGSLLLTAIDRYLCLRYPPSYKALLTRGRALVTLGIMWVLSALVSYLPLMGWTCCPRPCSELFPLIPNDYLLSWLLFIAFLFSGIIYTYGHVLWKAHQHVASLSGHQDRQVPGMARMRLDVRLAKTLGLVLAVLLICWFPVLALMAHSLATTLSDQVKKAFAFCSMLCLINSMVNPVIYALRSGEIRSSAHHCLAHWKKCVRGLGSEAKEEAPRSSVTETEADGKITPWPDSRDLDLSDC

O=C(NN1CCOCC1)C1=NN(c2ccc(Cl)cc2Cl)C(c2ccc(Cl)cc2)C1 (configuration not stated)
Inhibition (Rattus norvegicus [1]): 34.2%

O=C(NN1CCOCC1)C1=NN(c2ccc(Cl)cc2)C(c2ccc(Cl)cc2)C1 (configuration not stated)
inhibition in vivo at 10 mg/kg (Rattus norvegicus [1]): 8.1%

O=C(NN1CCOCC1)C1=NN(c2ccc(Cl)cc2)C(c2ccccc2)C1 (configuration not stated)
inhibition in vivo at 10 mg/kg (Rattus norvegicus [1]): 5.6%

CCCCCc1ccc(C2CC(C(=O)NN3CCOCC3)=NN2c2ccc(Cl)cc2Cl)cc1 (configuration not stated)
inhibition in vivo at 10 mg/kg (Rattus norvegicus [1]): 13.1%

COc1ccc(C2CC(C(=O)NN3CCOCC3)=NN2c2ccc(Cl)cc2Cl)cc1 (configuration not stated)
inhibition in vivo at 10 mg/kg (Rattus norvegicus [1]): 9.4%

O=C(NN1CCOCC1)C1=NN(c2ccc(Cl)cc2Cl)C(c2cccnc2)C1 (configuration not stated)
inhibition in vivo at 10 mg/kg (Rattus norvegicus [1]): 4%

CS(=O)(=O)O.O=C(NN1CCOCC1)C1=NN(c2ccc(Cl)cc2Cl)C(c2ccc(Cl)cc2)C1 (configuration not stated)
Inhibition (Rattus norvegicus [1]): 19.2%

Cl.O=C(NN1CCOCC1)C1=NN(c2ccc(Cl)cc2Cl)C(c2ccc(Cl)cc2)C1 (racemic; form 1)
Inhibition (Rattus norvegicus [1]; 10 mg/kg): 34.5%

O=C(NN1CCOCC1)C1=NN(c2ccc(Cl)cc2Cl)C(c2ccc(Cl)cc2)C1.O=S(=O)(O)O (racemic; form 2)
Ki (Cannabinoid receptor 2): 21.7 µM
Ki (Cannabinoid receptor 1): 0.334 µM
Inhibition (Rattus norvegicus [1]; 10 mg/kg): 36.4%

O=C(NN1CCOCC1)C1=NN(c2ccc(Cl)cc2Cl)C(c2ccc(Cl)cc2)C1 (racemic; form 2)
Activity (Rattus norvegicus [2]): Active
Activity (Rattus norvegicus [3]): Active

Cl.O=C(NN1CCOCC1)C1=NN(c2ccc(Cl)cc2Cl)C(c2ccc(Cl)cc2)C1 (single isomer, unassigned; 27)
Inhibition (Rattus norvegicus [1]; 10 mg/kg): 30.1%

O=C(NN1CCOCC1)C1=NN(c2ccc(Cl)cc2Cl)C(c2ccc(Cl)cc2)C1.O=S(=O)(O)O (single isomer, unassigned; 28)
Ki (Cannabinoid receptor 2): 26.4 µM
Ki (Cannabinoid receptor 1): 0.475 µM
Inhibition (Rattus norvegicus [1]; 10 mg/kg): 15.4%

O=C(NN1CCOCC1)C1=NN(c2ccc(Cl)cc2Cl)C(c2ccc(Cl)cc2)C1.O=S(=O)(O)O (single isomer, unassigned; 30)
Activity (Mus musculus [4]): 0.4
Ki (Cannabinoid receptor 2): 24.5 µM
Activity (Mus musculus [5]): -2.1 °C
Activity (Mus musculus [6]): 33.75%
concentration at 3 h [7]: 1400 ng/mL
MPE (Mus musculus [8]): 12%
Activity (Mus musculus [9]): 14.2%
concentration at 3 h [10]: 4860 ng/g
Activity (Mus musculus [11]): -0.15 °C
MPE (Mus musculus [12]): 24%
Activity (Mus musculus [13]): 85.2%
concentration at 3 h [14]: 6310 ng/g
Activity (Mus musculus [15]): 18.23%
Ki (Cannabinoid receptor 1): 0.15 µM
half-life [16]: 17.6 h
Cmax [17]: 510 ng/mL
Inhibition (Rattus norvegicus [1]; 10 mg/kg): 58.6%
Activity (Mus musculus [18]): 13.25
AUC(0-inf) [19]: 10000 ng·h/mL
Activity (Mus musculus [20]): 25
Activity (Mus musculus [21]): -4.24 °C
MPE (Mus musculus [22]): -0.15%
MPE (Mus musculus [23]): 11.5%
Tmax [24]: 3.7 h
Activity (Mus musculus [25]): 3
Activity (Mus musculus [26]): 0.15 °C

O=C(NN1CCOCC1)C1=NN(c2ccc(Cl)cc2Cl)C(c2ccc(Cl)cc2)C1 (single isomer, unassigned; 30)
Activity (Rattus norvegicus [2]): Active
Activity (Rattus norvegicus [3]): Active

O=C(NN1CCOCC1)C1=NN(c2ccc(Cl)cc2Cl)C(c2ccc(Cl)cc2)C1.O=S(=O)(O)c1ccccc1 (single isomer, unassigned; 33)
Inhibition (Rattus norvegicus [1]): 17.1%

Cl.O=C(NN1CCOCC1)C1=NN(c2ccc(Cl)cc2Cl)C(c2ccc(Cl)cc2)C1 (stereo in doubt; 29)
Inhibition (Rattus norvegicus [1]; 10 mg/kg): 42.2%

Cc1c(C(=O)NN2CCCCC2)nn(-c2ccc(Cl)cc2Cl)c1-c1ccc(Cl)cc1 [RIMONABANT]
concentration at 3 h [7]: 400 ng/mL
concentration at 3 h [10]: 450 ng/g
concentration at 3 h [14]: 4250 ng/g
half-life [16]: 26.6 h
Cmax [17]: 1920 ng/mL
inhibition in vivo at 10 mg/kg (Rattus norvegicus [1]): 36.7%
AUC(0-inf) [19]: 41200 ng·h/mL
Activity (Rattus norvegicus [2]): Active
Activity (Rattus norvegicus [3]): Active
Tmax [24]: 2.6 h
